Measurements as given in ChEMBL document CHEMBL1155379, “Effect of 3'-end capping of aptamer with various 2',4'-bridged nucleotides: Enzymatic post-modification toward a practical use of polyclonal aptamers” (Bioorg Med Chem Lett, 2010).

Key:
[1] = Chemical stability in presence of snake venom phosphodiesterase 1 assessed as oligonucleotide degradation after 120 mins by PAGE; type: physicochemical; conditions: 2 h
Prothrombin = Prothrombin (Homo sapiens, UniProt P00734); test: Binding affinity to human thrombin after 30 mins by non-equilibrium capillary electrophoresis
Summary of the method: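 Capillary electrophoresis of aptamer–thrombin mixtures: aptamer 1 nM with thrombin 4 nM in 20 mM Tris-HCl (1 mM MgCl2) pH 7.4 sample buffer; running buffer 100 mM sodium borate pH 8.35; separation +12 kV, injection 0.5 psi × 7.8 s. Kd derived from binding saturation curves over varied thrombin concentrations.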

[2] = Chemical stability in presence of 80% (v/v) human serum assessed as intact compound remaining after 8 hrs by PAGE; type: physicochemical; conditions: read-out: Stability
Summary of the method: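 Aptamer incubated in 80% v/v human serum at 37 °C for 8 h; intact full-length aptamer remaining quantified.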

Compound | Stability [1] | Kd (Prothrombin) [nM] | remaining at 8 h [2] [%]
C=C1NC(=O)C(C)=CN1[C@H]1C[C@H](OP(=O)(O)OC[C@H]2O[C@@H](n3cnc4c(=O)[nH]c(N)nc43)[C@H](O)[C@@H]2OP(=O)(O)OC[C@H]2O[C@@H](n3cnc4c(N)ncnc43)[C@H](O)[C@@H]2OP(=O)(O)OC[C@H]2O[C@@H](n3ccc(N)nc3=O)[C@H](O)[C@@H]2OP(=O)(O)OC[C@H]2O[C@@H](n3cc(C)c(=O)[nH]c3=O)C[C@@H]2OP(=O)(O)OC[C@@]23CNO[C@@H]([C@H](n4cc(C)c(=O)[nH]c4=O)O2)[C@@H]3O)[C@@H](COP(=O)(O)O[C@H]2[C@@H](O)[C@H](n3cnc4c(=O)[nH]c(N)nc43)O[C@@H]2COP(=O)(O)O[C@H]2[C@@H](O)[C@H](n3cnc4c(=O)[nH]c(N)nc43)O[C@@H]2COP(=O)(O)O[C@H]2[C@@H](O)[C@H](n3cnc4c(=O)[nH]c(N)nc43)O[C@@H]2COP(=O)(O)O[C@H]2[C@@H](O)[C@H](n3cnc4c(=O)[nH]c(N)nc43)O[C@@H]2COP(=O)(O)O[C@H]2C[C@H](n3cc(C)c(=O)[nH]c3=O)O[C@@H]2COP(=O)(O)O[C@H]2C[C@H](n3cc(C)c(=O)[nH]c3=O)O[C@@H]2COP(=O)(O)O[C@H]2[C@@H](O)[C@H](n3cnc4c(=O)[nH]c(N)nc43)O[C@@H]2COP(=O)(O)O[C@H]2[C@@H](O)[C@H](n3cnc4c(=O)[nH]c(N)nc43)O[C@@H]2COP(=O)(O)O[C@H]2[C@@H](O)[C@H](n3cnc4c(N)ncnc43)O[C@@H]2COP(=O)(O)O[C@H]2[C@@H](O)[C@H](n3ccc(N)nc3=O)O[C@@H]2COP(=O)(O)O[C@H]2[C@@H](O)[C@H](n3cnc4c(=O)[nH]c(N)nc43)O[C@@H]2COP(=O)(O)O[C@H]2[C@@H](O)[C@H](n3cnc4c(=O)[nH]c(N)nc43)O[C@@H]2COP(=O)(O)O[C@H]2[C@@H](O)[C@H](n3cnc4c(=O)[nH]c(N)nc43)O[C@@H]2COP(=O)(O)O[C@H]2[C@@H](O)[C@H](n3cnc4c(N)ncnc43)O[C@@H]2COP(=O)(O)O[C@H]2C[C@H](n3cc(C)c(=O)[nH]c3=O)O[C@@H]2COP(=O)(O)O[C@H]2[C@@H](O)[C@H](n3cnc4c(=O)[nH]c(N)nc43)O[C@@H]2COP(=O)(O)O[C@H]2[C@@H](O)[C@H](n3cnc4c(=O)[nH]c(N)nc43)O[C@@H]2COP(=O)(O)O[C@H]2C[C@H](n3cc(C)c(=O)[nH]c3=O)O[C@@H]2COP(=O)(O)O[C@H]2[C@@H](O)[C@H](n3cnc4c(=O)[nH]c(N)nc43)O[C@@H]2COP(=O)(O)O[C@H]2[C@@H](O)[C@H](n3ccc(N)nc3=O)O[C@@H]2COP(=O)(O)O[C@H]2[C@@H](O)[C@H](n3ccc(N)nc3=O)O[C@@H]2COP(=O)(O)O[C@H]2C[C@H](n3cc(C)c(=O)[nH]c3=O)O[C@@H]2COP(=O)(O)O[C@H]2[C@@H](O)[C@H](n3cnc4c(=O)[nH]c(N)nc43)O[C@@H]2COP(=O)(O)O[C@H]2[C@@H](O)[C@H](n3cnc4c(N)ncnc43)O[C@@H]2COc2ccc3c(c2)Oc2cc(O)ccc2C32OC(=O)c3ccccc32)O1 (stereo partly specified) | Stable | 0.21 | 20
C=C1NC(=O)C(C)=CN1[C@H]1C[C@H](OP(=O)(O)OC[C@H]2O[C@@H](n3cnc4c(=O)[nH]c(N)nc43)[C@H](O)[C@@H]2OP(=O)(O)OC[C@H]2O[C@@H](n3cnc4c(N)ncnc43)[C@H](O)[C@@H]2OP(=O)(O)OC[C@H]2O[C@@H](n3ccc(N)nc3=O)[C@H](O)[C@@H]2OP(=O)(O)OC[C@H]2O[C@@H](n3cc(C)c(=O)[nH]c3=O)C[C@@H]2OP(=O)(O)OC[C@]23O[C@@H](n4cc(C)c(=O)[nH]c4=O)[C@H](OCOC2c2ccccc2)[C@@H]3O)[C@@H](COP(=O)(O)O[C@H]2[C@@H](O)[C@H](n3cnc4c(=O)[nH]c(N)nc43)O[C@@H]2COP(=O)(O)O[C@H]2[C@@H](O)[C@H](n3cnc4c(=O)[nH]c(N)nc43)O[C@@H]2COP(=O)(O)O[C@H]2[C@@H](O)[C@H](n3cnc4c(=O)[nH]c(N)nc43)O[C@@H]2COP(=O)(O)O[C@H]2[C@@H](O)[C@H](n3cnc4c(=O)[nH]c(N)nc43)O[C@@H]2COP(=O)(O)O[C@H]2C[C@H](n3cc(C)c(=O)[nH]c3=O)O[C@@H]2COP(=O)(O)O[C@H]2C[C@H](n3cc(C)c(=O)[nH]c3=O)O[C@@H]2COP(=O)(O)O[C@H]2[C@@H](O)[C@H](n3cnc4c(=O)[nH]c(N)nc43)O[C@@H]2COP(=O)(O)O[C@H]2[C@@H](O)[C@H](n3cnc4c(=O)[nH]c(N)nc43)O[C@@H]2COP(=O)(O)O[C@H]2[C@@H](O)[C@H](n3cnc4c(N)ncnc43)O[C@@H]2COP(=O)(O)O[C@H]2[C@@H](O)[C@H](n3ccc(N)nc3=O)O[C@@H]2COP(=O)(O)O[C@H]2[C@@H](O)[C@H](n3cnc4c(=O)[nH]c(N)nc43)O[C@@H]2COP(=O)(O)O[C@H]2[C@@H](O)[C@H](n3cnc4c(=O)[nH]c(N)nc43)O[C@@H]2COP(=O)(O)O[C@H]2[C@@H](O)[C@H](n3cnc4c(=O)[nH]c(N)nc43)O[C@@H]2COP(=O)(O)O[C@H]2[C@@H](O)[C@H](n3cnc4c(N)ncnc43)O[C@@H]2COP(=O)(O)O[C@H]2C[C@H](n3cc(C)c(=O)[nH]c3=O)O[C@@H]2COP(=O)(O)O[C@H]2[C@@H](O)[C@H](n3cnc4c(=O)[nH]c(N)nc43)O[C@@H]2COP(=O)(O)O[C@H]2[C@@H](O)[C@H](n3cnc4c(=O)[nH]c(N)nc43)O[C@@H]2COP(=O)(O)O[C@H]2C[C@H](n3cc(C)c(=O)[nH]c3=O)O[C@@H]2COP(=O)(O)O[C@H]2[C@@H](O)[C@H](n3cnc4c(=O)[nH]c(N)nc43)O[C@@H]2COP(=O)(O)O[C@H]2[C@@H](O)[C@H](n3ccc(N)nc3=O)O[C@@H]2COP(=O)(O)O[C@H]2[C@@H](O)[C@H](n3ccc(N)nc3=O)O[C@@H]2COP(=O)(O)O[C@H]2C[C@H](n3cc(C)c(=O)[nH]c3=O)O[C@@H]2COP(=O)(O)O[C@H]2[C@@H](O)[C@H](n3cnc4c(=O)[nH]c(N)nc43)O[C@@H]2COP(=O)(O)O[C@H]2[C@@H](O)[C@H](n3cnc4c(N)ncnc43)O[C@@H]2COc2ccc3c(c2)Oc2cc(O)ccc2C32OC(=O)c3ccccc32)O1 (stereo partly specified) | Stable | 0.28 | 20
